From publication PMC10247892 (Biomedicine & Pharmacotherapy, 2023)
Like-named read-outs stand apart in the source and are kept apart here.

Assays:
[1] = tested on: HCoV-229E; assay: Antiviral activity against HCoV-229E in MRC-5 cells; type: cell-based, human coronavirus 229E; settings: for IC50: read-out: IC50 ± SD
Procedure, shortened: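 MRC-5 cells were seeded at 20,000/well in duplicate per drug and condition and grown to 80 % confluency. Virus was adsorbed at MOI 0.1 PFU/cell in FBS-free DMEM for 1 h at 37 °C, then removed. Serial dilutions of test compound in 1 % FBS DMEM were added for 24 h, at doses below MTT-determined cytotoxicity. Cells were fixed with PFA, saponin-permeabilised and stained with anti-N antibody, Alexa 488 secondary and DAPI, then imaged by widefield fluorescence. Infection was normalised to the untreated infected control (100 %). IC50 came from a nonlinear dose-effect fit. Three replicate experiments.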

[2] = tested on: MRC-5 cells; assay: Cytotoxicity assay; type: cell-based; settings: read-out: CC50 ± SD, MTT, 24 h
[3] = tested on: Vero E6 cells; settings: uninfected Vero E6 cells, 3 days
[4] = tested on: Vero E6 cells; assay: TEM of mock-infected Vero E6 cells; type: cell-based; settings: 48 h
Procedure, shortened: (§1)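 Mock- or virus-infected Vero E6 monolayers were kept without or with two concentrations of test compound (0.16 mM or 20 mM for the cyclodextrin shown). At 48 h they were fixed with 4 % PFA plus 1 % glutaraldehyde in PBS for 2 h at RT. Samples were pelleted, post-fixed on ice in osmium tetroxide/potassium ferrocyanide, acetone-dehydrated and epoxy-embedded. At least 100 cells per condition were examined by TEM.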

[5] = Cytotoxicity assay; type: cell-based; settings: human, MRC-5 cells
[6] = tested on: SARS-CoV-2 Spike pseudovirus; type: cell-based
[7] = tested on: SARS-CoV-2; type: cell-based; settings: Vero E6 cells
[8] = tested on: SARS-CoV-2; assay: TEM of Vero E6 cells infected with SARS-CoV-2; type: cell-based; settings: infected Vero E6, highest concentration (HβCD 20 mM), 48 hpi
Procedure, shortened: as §1

[9] = HCoV229E, MRC-5 cells, MOI 0.1, 24 h
[10] = Human coronavirus 229E, MRC5, 24 h
[11] = Vero E6, lower or only dose (HβCD 0.16 mM, phytol 50 µM)

Row | Compound | First cytotoxic conc. [3] [µM] | CC50 at 24 h [5] [µM] | Inhibition of HCoV-229E infection (in words) ([1]; MRC-5 cells) | further results
1 | CC1=C(C(=O)OC2CCCCC2)C(c2ccc([N+](=O)[O-])cc2)C2=C(CC(C)(C)CC2=O)N1 (stereo not drawn) [FLI 06] | 4 to 6.25 |  |  | IC50 [1, 9]: 0.4 ± 0.3 µM; CC50 [2]: > 50 µM
2 | CC(O)COC[C@H]1O[C@@H]2O[C@H]3[C@H](O)[C@@H](O)[C@@H](O[C@H]4[C@H](O)[C@@H](O)[C@@H](O[C@H]5[C@H](O)[C@@H](O)[C@@H](O[C@H]6[C@H](O)[C@@H](O)[C@@H](O[C@H]7[C@H](O)[C@@H](O)[C@@H](O[C@H]8[C@H](O)[C@@H](O)[C@@H](O[C@H]1[C@H](O)[C@H]2O)O[C@@H]8COCC(C)O)O[C@@H]7COCC(C)O)O[C@@H]6COCC(C)O)O[C@@H]5COCC(C)O)O[C@@H]4COCC(C)O)O[C@@H]3COCC(C)O (stereo partly drawn) [HβCD, hydroxypropyl-β-cyclodextrin] | 20000 | 43600 |  | IC50 [1, 10]: 4300 ± 4000 µM; Alterations in mock-infected cells by TEM (in words) ([4]; Vero E6, higher dose (HβCD 20 mM)): increased number of vacuoles; Alterations in mock-infected cells by TEM (in words) [4, 11]: did not produce appreciable changes; Inhibition of SARS-CoV-2 pseudovirus entry (in words) [6]: inhibited the entry of pseudovirus; Inhibition of SARS-CoV-2 pseudovirus entry (in words) ([6]; listed as HP-β): most potent; Antiviral activity against SARS-CoV-2 (in words) [7]: had antiviral activity; Effect on infected cells by TEM (in words) [8]: all viral structures were reduced
3 | COC[C@H]1OC(=O)c2coc3c2[C@@]1(C)C1=C(C3=O)[C@@H]2CCC(=O)[C@@]2(C)C[C@H]1OC(C)=O [Wortmannin] | 25 | > 50 |  | IC50 [1, 10]: 21.6 ± 15.6 µM
4 | CC1=CC[C@@H](C(C)(C)O)CC1 [Alpha-terpineol] |  | 1060 |  | IC50 [1, 10]: 382 ± 107 µM
5 | Oc1ccc(/C=C/c2cc(O)cc(O)c2)cc1 [Resveratrol] |  |  | inhibit 229E virus | 
6 | CCc1c(-c2ccccc2)c(-c2ccccc2)nn1-c1ccccc1-c1cccc(OCC(=O)O)c1 [BMS309403] |  |  | inhibited 229E but their CC50 was close to the IC50 | 
7 | C[C@H]1O[C@@H](O[C@H]2[C@@H](O)C[C@H](O[C@H]3[C@@H](O)C[C@H](O[C@H]4CC[C@@]5(C)[C@H](CC[C@@H]6[C@@H]5CC[C@]5(C)[C@@H](C7=CC(=O)OC7)CC[C@]65O)C4)O[C@@H]3C)O[C@@H]2C)C[C@H](O)[C@@H]1O [Digitoxin] | 1.56 | 0.0069 |  | 
8 | O=c1c(O)c(-c2cc(O)c(O)c(O)c2)oc2cc(O)cc(O)c12 [Myricetin] |  | 434 |  | 
9 | C[C@@H]1CC[C@H]2C(C)(C)[C@H]3C[C@@]12CC[C@@]3(C)O [alpha-cedrol] |  |  | inhibited 229E but their CC50 was close to the IC50 | 
10 | C=C1CC/C=C(\C)CC[C@@H]2[C@@H]1CC2(C)C [(-)-Trans-Caryophyllene] |  | 1840 |  | 
11 | OC[C@H]1O[C@@H]2O[C@H]3[C@H](O)[C@@H](O)[C@@H](O[C@H]4[C@H](O)[C@@H](O)[C@@H](O[C@H]5[C@H](O)[C@@H](O)[C@@H](O[C@H]6[C@H](O)[C@@H](O)[C@@H](O[C@H]7[C@H](O)[C@@H](O)[C@@H](O[C@H]8[C@H](O)[C@@H](O)[C@@H](O[C@H]1[C@H](O)[C@H]2O)O[C@@H]8CO)O[C@@H]7CO)O[C@@H]6CO)O[C@@H]5CO)O[C@@H]4CO)O[C@@H]3CO [β-CD, ß-Cyclodextrin] |  |  |  | Inhibition of SARS-CoV-2 pseudovirus entry (in words) [6]: most potent
12 | CC(=O)NS(=O)(=O)c1ccc(N)cc1 [Sulfacetamide] |  | > 1000 |  | 
13 | CC(C)C[C@H](NC(=O)[C@H](Cc1ccccc1)NC(=O)c1cnccn1)B(O)O [Bortezomib (PS-341), Bortezomib] | 0.8 | > 0.1 |  | IC50 [1, 10]: 0.0006 ± 0.0003 µM
14 | Gingenoside RB1 | 50 |  |  | IC50 [1, 9]: 48.3 ± 2.1 µM; CC50 [2]: > 1000 µM
15 | CC1=CCC(=C(C)C)CC1 [Terpinolene] | 10000 | 69000 |  | IC50 [1, 10]: 8000 ± 2200 µM
16 | CCC(C)n1ncn(-c2ccc(N3CCN(c4ccc(OCC5COC(Cn6cncn6)(c6ccc(Cl)cc6Cl)O5)cc4)CC3)cc2)c1=O (stereo not drawn) [Itraconazole] |  |  | inhibit 229E virus | 
17 | C=C(C)[C@H]1CC=C(C)CC1 [R-(+)-Limonene] |  |  |  | CC50 [2]: 1910 µM
18 | CO[C@H]1C[C@@H]2CC[C@@H](C)[C@@](O)(O2)C(=O)C(=O)N2CCCC[C@H]2C(=O)O[C@H]([C@H](C)C[C@@H]2CC[C@@H](OCCO)[C@H](OC)C2)CC(=O)[C@H](C)/C=C(\C)[C@@H](O)[C@@H](OC)C(=O)[C@H](C)C[C@H](C)/C=C/C=C/C=C/1C [Everolimus] |  |  | inhibit 229E virus | 
19 | O=C1c2c(O)cc(O)cc2OC(c2ccc(O)c(O)c2)C1O (stereo not drawn) [Taxifolin] |  |  | inhibit 229E virus | 
20 | CCCCCCCCCCC(C)(C)C(=O)Nc1c(OC)cc(OC)cc1OC [CI976] | 100 |  |  | CC50 [2]: 50.7 µM

Row | Compound | First cytotoxic conc. [3] [µM] | CC50 at 24 h [5] [µM] | Inhibition of HCoV-229E infection (in words) ([1]; MRC-5 cells) | further results
21 | CCC(CC)COC(=O)[C@H](C)N[P@](=O)(OC[C@H]1O[C@@](C#N)(c2ccc3c(N)ncnn23)[C@H](O)[C@@H]1O)Oc1ccccc1 [Remdesivir] | 100 |  |  | 
22 | CC(=O)Nc1nc(C)c(-c2ccc(Cl)c(S(=O)(=O)NCCO)c2)s1 [PIK93] | 20 |  |  | IC50 [1, 9]: 4.2 ± 1.4 µM; CC50 [2]: > 50 µM
23 | NCC(CC(=O)O)c1ccc(Cl)cc1 (stereo not drawn) [Baclogen] |  |  | did not have an inhibitory effect | CC50 [2]: > 1000 µM
24 | CC(C)[C@@H]1NC(=O)[C@H](C)OC(=O)[C@@H](C(C)C)NC(=O)[C@@H](C(C)C)OC(=O)[C@H](C(C)C)NC(=O)[C@H](C)OC(=O)[C@@H](C(C)C)NC(=O)[C@@H](C(C)C)OC(=O)[C@H](C(C)C)NC(=O)[C@H](C)OC(=O)[C@@H](C(C)C)NC(=O)[C@@H](C(C)C)OC1=O [Valinomycin] | 0.32 | 12.5 |  | IC50 [1, 10]: 2.5 ± 0.2 µM
25 | CO[C@H]1C[C@@H]2CC[C@@H](C)[C@@](O)(O2)C(=O)C(=O)N2CCCC[C@H]2C(=O)O[C@H]([C@H](C)C[C@@H]2CC[C@@H](O)[C@H](OC)C2)CC(=O)[C@H](C)/C=C(\C)[C@@H](O)[C@@H](OC)C(=O)[C@H](C)C[C@H](C)/C=C/C=C/C=C/1C [Sirolimus] |  |  | inhibit 229E virus | 
26 | CC(=O)Oc1ccccc1C(=O)O [Aspirin] |  | 1100 |  | IC50 [1, 10]: 1000 µM
27 | Phytol | 100 to 200 |  |  | IC50 [1, 9]: 18.6 ± 6.9 µM; Alterations in mock-infected cells by TEM (in words) [4, 11]: did not cause significant alterations; CC50 [2]: 56.2 µM; Antiviral activity against SARS-CoV-2 (in words) [7]: had antiviral activity; Effect on infected cells by TEM (in words) [8]: clear signs of cytopathic effect
28 | Nc1ccc(C(=O)NCC(=O)O)cc1 [Aminohipurric] |  |  |  | CC50 [2]: < 10000 µM
29 | CC(=O)O[C@H]1C[C@H](O[C@H]2[C@@H](O)C[C@H](O[C@H]3[C@@H](O)C[C@H](O[C@H]4CC[C@@]5(C)[C@H](CC[C@@H]6[C@@H]5C[C@@H](O)[C@]5(C)[C@@H](C7=CC(=O)OC7)CC[C@]65O)C4)O[C@@H]3C)O[C@@H]2C)O[C@H](C)[C@H]1O[C@@H]1O[C@H](CO)[C@@H](O)[C@H](O)[C@H]1O [Lanatoside C] |  |  | inhibit 229E virus | 
30 | O=c1c(O)c(-c2ccc(O)c(O)c2)oc2cc(O)cc(O)c12 [Quercetin] |  |  | inhibit 229E virus | 
31 | C=C1C2CCC(C2)C1(C)C (stereo not drawn) [Camphene] |  | 72000 |  | 
32 | OCC(S)CS (stereo not drawn) [Dimercaprol] |  |  | inhibited 229E but their CC50 was close to the IC50 | 
33 | N[C@@H](Cc1ccccc1)C(=O)O [L-Phenilalanine] |  |  |  | CC50 [2]: < 10000 µM
34 | COc1cc([C@H]2Oc3cc([C@H]4Oc5cc(O)cc(O)c5C(=O)[C@@H]4O)ccc3O[C@@H]2CO)ccc1O [SilibininA, Silibinin A] |  |  | inhibit 229E virus | 
35 | CC1(C)CC[C@]2(C(=O)O)CC[C@]3(C)C(=CC[C@@H]4[C@@]5(C)CC[C@H](O)C(C)(C)[C@@H]5CC[C@]43C)[C@@H]2C1 [Oleanolic acid] |  | 25200 |  | 
36 | COc1cc(-n2c(=S)[nH]c3ccccc3c2=O)c(Cl)cc1Cl [Mdivi-1] | 20 |  |  | IC50 [1, 9]: 11.7 ± 0.7 µM; CC50 [2]: 95.4 µM
37 | CCC(C)(C)C(=O)O[C@H]1C[C@@H](C)C=C2C=C[C@H](C)[C@H](CC[C@@H]3C[C@@H](O)CC(=O)O3)[C@H]21 [Simvastatin] |  |  | inhibit 229E virus | 
38 | C[C@H]1O[C@@H](O[C@H]2[C@@H](O)C[C@H](O[C@H]3[C@@H](O)C[C@H](O[C@H]4CC[C@@]5(C)[C@H](CC[C@@H]6[C@@H]5C[C@@H](O)[C@]5(C)[C@@H](C7=CC(=O)OC7)CC[C@]65O)C4)O[C@@H]3C)O[C@@H]2C)C[C@H](O)[C@@H]1O [Digoxin] |  |  | inhibit 229E virus | 
39 | C=C1CC[C@H]2C(=C)CC[C@H]3C(=C)C(=O)O[C@@H]3[C@@H]12 [Dehydrocostus lactone] | 100 | 39.1 |  | IC50 [1, 10]: 4.2 ± 1.8 µM
